Sampled rows, rich in hits. Any-hit rate of the full collection: about 4.6%.
ALR inh – inhibitors of human ALR sulfhydryl oxidase, primary screen, biochemical, H2O2 detection, HRP-luminol luminescence, single point; FAD-linked sulfhydryl oxidase ALR (Homo sapiens), P55789; purified ALR, DTT oxidation; inhibition, % (no concentration beside the values); 290,000 compounds, 3.8% hits;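 active means mean replicate inhibition above about 79%, with every replicate also reaching it, limit read from the data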
Target sequence (P55789 whole entry, looked up): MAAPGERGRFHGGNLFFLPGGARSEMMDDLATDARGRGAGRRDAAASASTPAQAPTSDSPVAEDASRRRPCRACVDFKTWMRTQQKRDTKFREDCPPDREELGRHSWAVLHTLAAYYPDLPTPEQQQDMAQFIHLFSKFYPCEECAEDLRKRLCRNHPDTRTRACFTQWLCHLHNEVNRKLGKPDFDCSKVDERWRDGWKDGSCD
Arr AP2 block – inhibitors of beta-arrestin/AP2 binding, primary screen, biochemical, GPCR trafficking, flow cytometry; FITC-arrestin peptide / GST-AP2 beads; AP2 beta2 appendage carries R879A mutation; inhibition, % at 10 µM; 340,000 compounds, 0.31% hits; AID 504490, 2011;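 active means inhibition above a set limit, near 3 SD of compounds lacking own fluorescence, cut at about 54% in these data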;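 further: plate controls were DMSO wells for no effect and 5 µM unlabelled arrestin peptide for full effect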
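System: GST-AP2 R879A glutathione beads; medium: PBS, Tween 20 0.05%, BSA 0.1%; reagent: fluorescein-tagged arrestin peptide at 50 nM final; schedule: pre-incubation 12 min, peptide binding 1 h, room temperature; detection: flow cytometry, FL1 (488/535 nm); read-out: inhibition as reduced fluorescein signal on beads, percent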
NLRP3 yeast inh – NALP3 inflammasome inhibitors in reconstituted yeast, primary screen, luminescence, uHTS | Yeast reconstituted NLRP3/ASC/caspase-1, beta-gal luminescence, 24 h | inhibition, % at 10 µM | 330,000 compounds, 0.39% hits | AID 2825, 2010;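 active means inhibition of 50% or more; inactive means inhibition below 50%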;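 further: plate controls were induced DMSO wells for no effect and uninduced yeast grown without galactose for full effect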
PolyA inh – polyadenylation inhibitors in yeast reporter cells, primary screen, luminescence, S. cerevisiae; S. cerevisiae SKY197-pL101 polyadenylation reporter, beta-gal luminescence; efflux-impaired pdr1/pdr3 knockout yeast; score 100 = 6 SD above DMSO; activity score, % at 12 µM; 300,000 compounds, 0.02% hits; AID 1875, 2009;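 active means lowest replicate activity score at least 50, where 100 means six control SD above control mean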;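 further: yeast exposed to compound for 9 h at 30 °C; higher score means more reporter readthrough which indicates perturbed polyadenylation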
Pemphigus Ab inh – inhibitors of pemphigus antibody binding to DSG3, primary screen, biochemical, bead-based, flow cytometry, scFv-GFP | Desmoglein-3 (Homo sapiens), P32926 | DSG3-coupled beads, scFv-anti-DSG3-GFP binding; active compounds read low | binding (percent of control), % at 10 µM | 310,000 compounds, 0.48% hits | AID 588358, 2011;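 active means binding more than 3 SD below its plate's average and above zero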;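 further: hits lower antibody fragment binding to DSG3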
NALP1 inh – NALP1 inflammasome inhibitors in reconstituted yeast, colorimetric, S. cerevisiae, triplicate retest | AID 2071, 2009 | 280,000 compounds, 0.61% hits | inhibition, % at 10 µM | S. cerevisiae NALP1/ASC/caspase-1 growth, X-gal OD620, 72 h; in the data active means inhibition mostly above about 24%, no sharp cut-off; inactive means mostly below about 32%
Starred values were filed as active, the others as inactive; ? = inconclusive; . = not tested or not shown.

SMILES | ALR inh | Arr AP2 block | NLRP3 yeast inh | PolyA inh | Pemphigus Ab inh | NALP1 inh
COCC(=O)Oc1cc(-c2ccc(C)cc2C)c(OC(=O)COC)c(-c2ccc(C)cc2C)c1 | . | . | . | . | 109.7 | .
COc1ccc(/C=C(/C#N)C(=O)Nc2ccc(O)cc2)cc1C(=O)O | 99.0* | 3.2 | 1.8 | 3.6 | 98.5 | -17.2
Cc1[nH]c2ccccc2c1C(=O)CN1CCN(C/C=C/c2ccccc2)CC1 | -1.3 | -11.6 | -0.9 | 21.9 | 107.2 | -6.3
O=C(CNC(=O)c1ccc(Br)cc1)NCC(=O)OCC(=O)c1ccc([N+](=O)[O-])cc1 | -16.6 | 6.1 | 5.3 | -0.8 | 104.1 | 21.5
CC1Cc2ccccc2N1C(=O)Cn1c(=O)oc2cc(S(=O)(=O)N3CCCCC3)ccc21 (configuration not stated) | . | -11.2 | 14.5 | -6.9 | 146.3 | -3.5
CCOc1ccc(OCC(=O)OCC(=O)N2CCN(S(=O)(=O)c3ccc(C)cc3C)CC2)cc1 | . | 23.2 | . | . | 99.0 | .
Cc1cc(=O)[nH]c(N/N=C/c2c(F)c(F)c(F)c(F)c2F)n1 | 75.9* | 16.4 | -1.7 | ? | 106.8 | -0.7
CCOc1cc(/C=N/NC(=O)c2ccc(=O)n(C)c2)ccc1O | 98.9* | -11.4 | -22.2 | -11.3 | 103.7 | -4.4
Cc1cccc(N2C(=O)CC(Sc3nc(C)cc(C)n3)C2=O)c1 (configuration not stated) | -0.7 | 2.6 | 4.3 | -1.5 | 90.5 | 0.3
CCCn1c(N)c(N(CCOC)C(=O)c2cccc(S(=O)(=O)N3CCCc4ccccc43)c2)c(=O)[nH]c1=O | -5.0 | 10.0 | 10.5 | 8.1 | 102.3 | .
COC(=O)c1ccccc1NC(=O)C/C(C)=N/NC(=O)CC#N | 15.5 | 9.0 | 26.0 | 0.2 | 96.5 | 33.6*
OCC1CCCN(C(=S)Nc2ccc(Nc3ccccc3)cc2)C1 (configuration not stated) | 99.6* | 14.0 | 17.1 | -17.4 | 96.7 | -13.6
O=C(NCCCN1CCOCC1)c1cc2ccccc2cc1O | . | -7.8 | 10.7 | 3.1 | 99.8 | .
O=C(NCc1ccco1)c1cccs1 | . | -14.0 | 7.9 | 6.5 | 98.6 | 28.9*
O=C(COC(=O)COc1ccc(Br)cc1)NNC(=O)c1ccccc1 | -0.6 | 0.6 | 3.3 | . | . | .
O=C(O)c1cccc(Cn2c(Cl)c(/C=N/Nc3ccccc3)sc2=O)c1 | 99.9* | -12.6 | 8.1 | 6.8 | 99.2 | 14.2
COc1ccc2c(c1)c(C(=O)N/N=C/c1ccc(O)c(O)c1)c(C)n2C | 99.5* | -3.1 | 10.2 | 1.1 | 95.7 | 29.3
Nc1nc(N2CCN(c3ccc(Cl)cc3)CC2)n[nH]1 | 98.1* | 4.0 | 1.3 | 17.0 | 96.4 | 5.9
COc1cc(OC)c(NC(=O)c2c(-c3ccccc3)noc2C)cc1Cl | . | 15.2 | 17.0 | -14.9 | 70.4* | 6.4
Cc1ccsc1/C=N/Nc1cccc(C(=O)O)c1 | 59.7 | -25.9 | 23.5 | . | 97.4 | 0.0
OCCN1CN=C(Nc2nc3ccccc3s2)NC1 | -5.2 | -6.2 | 5.4 | 7.9 | 102.5 | 13.3
CCOc1ccc(/C=C/C(=O)c2ccccc2)cc1OC | 7.0 | -13.3 | 16.9 | -23.9 | 93.4 | 46.6
CC1(C)Cc2c(c(=S)nc(-c3ccccc3)n2CCN2CCOCC2)CO1 | 97.2* | -4.6 | 8.9 | 16.2 | 105.5 | -20.9
Cc1ccc(C2C(C(=O)c3ccco3)=C(O)C(=O)N2c2ncccn2)cc1 (configuration not stated) | 13.9 | -15.0 | 7.2 | 9.2 | 101.5 | 3.8
Cc1ccc(NC(=O)CSc2ncc3ccccn23)cc1C | 98.8* | 8.1 | 35.0 | -14.8 | 97.2 | 13.3
c1ccc2sc(NC3=NCN(CCN4CCOCC4)CN3)nc2c1 | . | 38.4 | 21.7 | -14.6 | 77.5* | -11.0
CSc1nc2ccc3nc(NC(=O)c4ccc(Cl)s4)sc3c2s1 | 91.1* | 17.9 | -2.4 | 0.6 | 110.3 | 30.1
COc1ccc(Cl)cc1N1C(=O)/C(=C\c2sccc2C)N=C1SCC(=O)NC1CC1 | 81.0* | -5.5 | 36.2 | -17.3 | 93.1 | -6.8
Cc1ccc(C(=O)CCc2ccc(N)cc2)cc1 | 99.1* | 1.4 | 31.1 | 14.4 | 103.9 | 19.2
Cc1cccc(CSC2=NCCN2C(=O)C2CC2)c1 | 8.3 | -2.8 | 22.0 | 5.8 | 112.3 | 11.6
